Laboratory results from article PMC2213596 (The Journal of Cell Biology, 2008).

How the values were obtained:
[1] = tested on: cytochrome c release from MEF mitochondria; test: in vitro cytochrome c release assay; assay type: cell-based, mouse; conditions: 5 μM ABT-737, 30°C, 1 h
MEFs [2] = test: short-term killing assay with ABT-737; assay type: cell-based, mouse
Procedure, shortened: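 Constructs in pMIG (MSCV-IRES-GFP) were packaged in transiently transfected ecotropic Phoenix cells. Filtered supernatants were spin-inoculated onto FDC-P1 cells or SV40 large T-immortalized MEFs. ABT-737 was added immediately after spin inoculation. Viability was the fraction of GFP+ cells excluding 5 μg/ml PI, read by flow cytometry 30 h or at indicated times after transduction. MEF dose-response used stably infected lines given 0–10 μM ABT-737 for 24 h.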

MCF-7 cells = test: thapsigargin-induced apoptosis, cell viability; assay type: cell-based; conditions: 1.5 μM thapsigargin, 0–48 h
Procedure, shortened: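 Wild-type MCF-7 cells and a subclone stably expressing Bim shRNA were treated with 1.5 μM thapsigargin for 0–48 h. Survival was measured by flow cytometry as propidium iodide exclusion. Values are means ± SD of three experiments.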

Mcl-1 in MCF-7 cells = test: Mcl-1 levels by Western blotting after thapsigargin; assay type: cell-based; conditions: up to 48 h, with 50 μM qVD-OPH
Procedure, shortened: (§1)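 Cells were cultured with 50 μM qVD-OPH to block caspase cleavage of Mcl-1. For 2, MCF-7 cells were given 1.5 μM thapsigargin for up to 48 h. For 1, primary bim+/+ mouse thymocytes were given 1 μg/ml ionomycin. Cells were lysed in 1% (vol/vol) Triton X-100 buffer. Western blots were probed with rat monoclonal anti-Mcl-1 (19C4-15) and anti-Bim, then reprobed for HSP70 as loading control.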

primary thymocytes = test: ionomycin-induced killing, cell viability; assay type: cell-based, mouse; conditions: 1 μg/ml ionomycin
Procedure, shortened: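 Thymocytes came from bim+/+ or bim−/− mice. They were treated with 1 μg/ml ionomycin for 0–24 h. Viability was scored by flow cytometry as propidium iodide-excluding cells. Values are means ± SD of three experiments.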

[3] = tested on: Mcl-1 in primary thymocytes; test: Mcl-1 levels by Western blotting after ionomycin; assay type: cell-based, mouse; conditions: with 50 μM qVD-OPH
Procedure, shortened: as §1

MEFs [4] = test: long-term tolerance assay; assay type: cell-based, mouse; conditions: wild-type MEFs; retroviral expression linked to GFP through IRES; ∼40 d
Procedure, shortened: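 SV40-immortalized MEF lines stably expressing BH3-only constructs from pMIG (GFP via IRES) were grown without selection. They were harvested every 3 or 4 d over 38 d. At each time point, flow cytometry measured the proportion of GFP+ cells that excluded propidium iodide.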

Molecule: CN(C)CC[C@H](CSc1ccccc1)Nc1ccc(S(=O)(=O)NC(=O)c2ccc(N3CCN(Cc4ccccc4-c4ccc(Cl)cc4)CC3)cc2)cc1[N+](=O)[O-] [ABT-737]
- cytochrome c release ([1]; mitochondria from BimS2A-expressing cells): significant release
- cytochrome c release ([1]; mitochondria from BimS4E-expressing cells): No cytochrome c release
- time to maximal cell death (MEFs [2]; 1 μM ABT-737, MEFs expressing BimS2A, Noxa or BimSNoxaBH3): 4 to 6 h
- killing of MEFs lacking Bim and Bid (MEFs [2]; ABT-737 with BimS2A expression): able to synergize and kill
- killing of bax−/− and bak−/− MEFs (MEFs [2]; BimS2A/ABT-737 combination): able to kill
- viability of MEFs expressing Mcl-1–selective BH3-only proteins (MEFs [2]; MEFs expressing BimS2A, BimSNoxaBH3 or Noxa, 24 h, 0–10 μM ABT-737): efficiently kill cells

Molecule: C/C=C(/C)C(=O)O[C@H]1C(C)=C2[C@H]([C@@H]1OC(=O)CCCCCCC)[C@@](C)(OC(C)=O)C[C@H](OC(=O)CCC)[C@@]1(O)[C@H]2OC(=O)[C@@]1(C)O [thapsigargin]
- cell death of MCF-7 cells expressing Bim shRNA (MCF-7 cells): relatively insensitive
- cell death of wild-type MCF-7 cells (MCF-7 cells; three experiments): Significant cell death
- Mcl-1 levels over levels in untreated cells (Mcl-1 in MCF-7 cells): up to twofold

Molecule: CC(C)[C@H](NC(=O)c1ccc2ccccc2n1)C(=O)N[C@@H](CC(=O)O)C(=O)COc1c(F)cccc1F [qVD-OPH]
- effect on killing induced by ionomycin (primary thymocytes; 50 μM qVD-OPH, thymocytes): significantly reduced the killing

Molecule: C[C@H](CCC(=O)O)C[C@H](C)C[C@H](C)C(=O)/C=C(\O)[C@H](C)C[C@H](C)C/C=C/[C@@H](C)[C@@H](O)[C@@H](C)[C@@H](O)C[C@@H]1CC[C@@](C)([C@H]2CC[C@@](C)([C@@H](C)O)O2)O1 [ionomycin]
- killing of Bim-deficient thymocytes (primary thymocytes; 0–24 h): attenuates
- death of wild-type thymocytes (primary thymocytes; 0–24 h, three experiments): significant death
- Mcl-1 levels after treatment [3]: did not significantly change

B1: Noxa: BH3-only protein preferentially binding Mcl-1, retrovirally expressed (protein, UniProt Q9JM54 1-103, looked up)
Phorbol-12-myristate-13-acetat …: MPGRKARRNAPVNPTRAELPPEFAAQLRKIGDKVYCTWSAPDITVVLAQMPGKSQKSRMRSPSPTRVPADLKDECAQLRRIGDKVNLRQKLLNLISKLFNLVT
- viable cells that remained GFP+ve (MEFs [4]): progressive loss

B2: BimS2A: full-length BimS containing the L62A/F69A mutations, retrovirally expressed (protein)
chain: MAKQPSDVSSECDREGRQLQPAERPPQLRPGAPTSLQTEPQASMRQAEPADMRPEIWIAQEARRIGDEANAYYARRVFLNNYQAAEDHPRMVILRLLRYIVRLVWRMH
modifications: left off: HA, end not stated, kept
- viable cells that remained GFP+ve (MEFs [4]): progressive loss

B3: Bad: BH3-only protein targeting Bcl-xL, Bcl-w and Bcl-2, retrovirally expressed (protein, UniProt Q61337 1-204, looked up)
Bcl2-associated agonist of …: MGTPKQPSLAPAHALGLRKSDPGIRSLGSDAGGRRWRPAAQSMFQIPEFEPSEQEDASATDRGLGPSLTEDQPGPYLAPGLLGSNIHQQGRAATNSHHGGAGAMETRSRHSSYPAGTEEDEGMEEELSPFRGRSRSAPPNLWAAQRYGRELRRMSDEFEGSFKGLPRPKSAGTATQMRQSAGWTRIIQSWWDRNLGKGGSTPSQ
- viable cells that remained GFP+ve (MEFs [4]): > 80%
